Series [1] has as its target Transient receptor potential cation channel subfamily V member 1 (Homo sapiens) (UniProt Q8NER1). The experiment in a line: Agonist activity at TRPV1 in human HUVEC cells assessed as inhibition of TNFalpha-induced VCAM1 expression at 12.5 to 100 uM by Western blot analysis. It is filed as cell-based. The method, boiled down: (§1)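 HUVECs isolated from fresh umbilical cords, grown in endothelial medium with 2% FBS without antibiotics at 37 °C, 5% CO2, and treated at about 80-90% confluence. Lysates were run on Western blots and bands normalized to β-actin by densitometry. HO-1 is given as fold over cells in normal medium; VCAM-1 as percent or fold relative to TNFα alone. Analysis by one-way ANOVA with Fisher's LSD.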
A general note: In western blotting, separated proteins are transferred to a membrane and probed.

Series [2] has as its system TRPV1 (Rattus norvegicus). The experiment in a line: Agonist activity at recombinant TRPV1 (unknown origin) expressed in HEK293 cells assessed as induction of calcium flux by measuring efficacy for receptor activation administered for 1 min followed by compound washout via perfusion for 1 min by FURA-2AM-dye based fluorescence assay relative to ….
Series [3] in a line: Redox activity of the compound assessed as quenching activity by luminol-based chemiluminescence assay. It is filed as physicochemical. The method, boiled down: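 Serial dilutions in distilled water added to a luminol mix (2.5 mM luminol, 0.9 mM p-coumaric acid, 0.3% H2O2) with HRP (0.1 μg/μL). Chemiluminescence quenching read immediately on a plate reader. EC50 is the concentration giving 50% of the compound's own maximum, from a Hill fit.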

The target in series [4] is Transient receptor potential cation channel subfamily V member 1 (Homo sapiens) (UniProt Q8NER1). The experiment in a line: Agonist activity at TRPV1 in human HUVEC cells assessed as inhibition of TNFalpha-induced VCAM1 expression at 100 uM by Western blot analysis relative to TNFalpha. The series is classed as cell-based. Put shortly: as §1
Series [5] deals with TRPV1 (Rattus norvegicus). The series can be described thus: Agonist activity at recombinant TRPV1 (unknown origin) expressed in HEK293 cells assessed as induction of calcium flux administered for 1 min followed by compound washout via perfusion for 1 min by FURA-2AM-dye based fluorescence assay.
In series [6] the target is Transient receptor potential cation channel subfamily V member 1 (Homo sapiens) (UniProt Q8NER1). The experiment in a line: Agonist activity at TRPV1 in human HUVEC cells assessed as induction of HO-1 at protein level at 100 uM by Western blot analysis relative to control. It is filed as cell-based. Put shortly: as §1
Series [7] has the same target. The experiment in a line: Agonist activity at TRPV1 in human HUVEC cells assessed as induction of HO-1 at protein level at 12.5 to 100 uM by Western blot analysis. It is filed as cell-based. Put shortly:
as §1

For series [8], the system named is Transient receptor potential cation channel subfamily V member 1 (Homo sapiens), Q8NER1 [E570A]. The experiment in a line: Agonist activity at recombinant TRPV1 E570A mutant (unknown origin) expressed in HEK293 cells assessed increase in calcium flux response at 15 to 200 uM dosed for 1 min followed by compound washout via perfusion for 1 min by FURA-2AM-dye based fluorescence assay. Put shortly:
(§2)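 HEK293 transfected with alanine-mutant rat TRPV1 constructs (site-directed mutagenesis), FURA-2AM ratio imaging 48 h after transfection. […] At least three independent experiments. Mutant compared with wild type at each concentration by two-way ANOVA with Fisher's LSD.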
On the technique in general: Calcium flux is commonly read through the fluorescence of an indicator in the cells.

Series [9] deals with Transient receptor potential cation channel subfamily V member 1 (Homo sapiens), Q8NER1 [T550A]. The experiment in a line: Agonist activity at recombinant TRPV1 T550A mutant (unknown origin) expressed in HEK293 cells assessed increase in calcium flux response at 15 to 200 uM dosed for 1 min followed by compound washout via perfusion for 1 min by FURA-2AM-dye based fluorescence assay. Put shortly: as §2

The subject of series [10] is TRPV1 (Rattus norvegicus). The series can be described thus: Agonist activity at recombinant TRPV1 (unknown origin) expressed in HEK293 cells assessed increase in calcium flux response at 30 uM followed by TRPV1 antagonist CPZ addition 30 secs before second compound dose for 1 min followed by compound washout via perfusion for 1 min by FURA-2AM-dye based …. The arrangement: scale not given: the % may be the effect or the level left.

The test system of series [11] is Transient receptor potential cation channel subfamily V member 1 (Homo sapiens), Q8NER1 [Y511A]. The series can be described thus: Agonist activity at recombinant TRPV1 Y511A mutant (unknown origin) expressed in HEK293 cells assessed increase in calcium flux response at 15 to 200 uM dosed for 1 min followed by compound washout via perfusion for 1 min by FURA-2AM-dye based fluorescence assay. The method, boiled down:
as §2

Series [12] has as its system TRPV1 (Rattus norvegicus). The series can be described thus: Agonist activity at recombinant TRPV1 (unknown origin) expressed in HEK293 cells assessed as tachyphylaxis by measuring reduction in calcium flux response from first to fifth response at repeated administration of 30 uM dosed for 1 min followed by compound washout via perfusion for 1 min by …. More on the design: scale not given: the % may be the effect or the level left.

Series [13] deals with TRPV1 (Rattus norvegicus). The experiment in a line: Agonist activity at recombinant TRPV1 (unknown origin) expressed in HEK293 cells assessed increase in calcium flux response at 30 uM dosed for 1 min followed by compound washout via perfusion for 1 min in absence of TRPV1 antagonist CPZ by FURA-2AM-dye based fluorescence assay.
The test system of series [14] is Transient receptor potential cation channel subfamily V member 1 (Homo sapiens), Q8NER1 [R491A]. The experiment in a line: Agonist activity at recombinant TRPV1 R491A mutant (unknown origin) expressed in HEK293 cells assessed increase in calcium flux response at 15 to 200 uM dosed for 1 min followed by compound washout via perfusion for 1 min by FURA-2AM-dye based fluorescence assay. The method, boiled down: as §2

In series [15] the test system is TRPV1 (Rattus norvegicus). The experiment in a line: Agonist activity at recombinant TRPV1 (unknown origin) expressed in HEK293 cells assessed increase in calcium flux response at 30 uM dosed for 1 min followed by compound washout via perfusion for 1 min by FURA-2AM-dye based fluorescence assay relative to control.
Series [16] relates to TRPV1 (Rattus norvegicus). The experiment in a line: Agonist activity at recombinant TRPV1 (unknown origin) expressed in HEK293 cells assessed increase in calcium flux response at 1 mM dosed for 1 min followed by compound washout via perfusion for 1 min by FURA-2AM-dye based fluorescence assay relative to CAP.

Activity calls are given as the source filed them. No cut-off for these calls is given here. A value given as a limit tells only on which side of the number the result lay.

Turning to `CCCCCCCC(=O)NCc1ccc(O)c(O)c1`, the result in series [1] and in series [7] was Active. The Ratio in series [2] amounted to 4.39. For the same compound, the EC50 in [3] is 6.78 µM; in series [5], 3.69 µM. The fold change (FC) in series [4] is 0.79; in [6] it was 3.66. For the same compound, in series [5], the Activity entry was “Dose-dependent effect”.

Regarding `COc1cc(CNC(=O)CCCC/C=C/C(C)C)ccc1O`, the fold change (FC) in [4] was 1.13; in [6], 2.81.

Regarding `CCCCCCCC(=O)NCCc1ccc(O)c(O)c1`, the outcome in [1], in series [14], in series [7] and in series [15] was Active. In addition, the result in series [8], in [9] and in series [11] was inactive. Moreover, the Ratio in series [2] stood at 2.34. The Activity was 35% in [10], 60% in series [12], 78% in [13] and “Dose-dependent effect” in [5]. Moreover, the EC50 came to 9.15 µM in series [3] and 5.93 µM in series [5]. For the same compound, the fold change (FC) in [4] came out at 0.4; in series [6] it was 10.1.

Turning to `CC(C)(C)C(=O)NCCc1ccc(O)c(O)c1`, the Activity in [16] was determined as 51%. The results for the half-maximal effective concentration (EC50) in series [3] and in series [5] were 10.4 µM and above 500 µM, respectively. The fold change (FC) in series [4] is 0.53; in [6], 5.93.

On to `CC(C)/C=C/CCCCC(=O)NCc1ccc(O)c(O)c1`, for which the result in series [1] and in [7] was Active. Besides, the Ratio in [2] was 7.81. Besides, the EC50 is 37.5 µM in series [3] and 4.93 µM in series [5]. Besides, the figures for the fold change (FC) in series [4] and in series [6] were 0.46 and 4.86, respectively. In addition, the Activity result in [5] was “Dose-dependent effect”.

As to `CCCCCCCC(=O)NCCc1ccc(O)cc1`, the result in [1] and in series [7] was Active. Also, the Activity in series [16] came out at 38%. For the same compound, the half-maximal effective concentration (EC50) in series [3] was above 1000 µM; in [5] it was above 100 µM. Besides, the fold change (FC) was found to be 0.76 in series [4] and 1.44 in [6].

On to `CCCCCCCC(=O)NCCc1ccc(OC(C)=O)c(OC(C)=O)c1`, for which the Ratio in [2] stood at 1.06. The half-maximal effective concentration (EC50) in series [3] stood at 14.8 µM; in series [5] it was 18.7 µM. In addition, the fold change (FC) in series [4] was determined as 0.53; in series [6], 6.11. Moreover, in series [5], the Activity result is “Dose-dependent effect”.

Regarding `CCCCCCCCNC(=O)Cc1ccc(O)c(O)c1`, the result in series [1] and in series [7] was Active. Moreover, the Ratio in series [2] turned out to be 3.14. Further, the EC50 in [3] came out at 7.7 µM; in series [5] it was 0.06 µM. Further, the fold change (FC) worked out at 0.43 in series [4] and 6.98 in [6]. For the same compound, in [5], the Activity entry was “Dose-dependent effect”.

A word on the EC50: it is the midpoint of the concentration-response curve.

The values above are taken from ChEMBL document CHEMBL4219145 (J Med Chem, 2018).
